From the array DNA melting data of Ke et al. (doi:10.1101/2024.01.08.574731)

How the values were obtained:
[1] = folding enthalpy; higher = less favourable; fluorescence melt of hairpins on a sequencing array, two-state fit; conditions: sodium 0.088 M
Procedure, shortened: (§1)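 Folding enthalpy and melting temperature were estimated with bootstrapped two-state fits and combined across four replicates by inverse-variance weighting, with fitted temperatures raised by 9.35 °C to match UV melts. The data were Cy3 fluorescence of library hairpins, with annealed Cy3 and quencher oligos, on a sequenced MiSeq flow cell in 50 mM Na-HEPES pH 8.0, 25 mM NaCl, imaged in 2.5 °C steps up to 60 °C and normalised to pre-quench Cy3 and control constructs.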

[2] = melting temperature; fluorescence melt of hairpins on a sequencing array, two-state fit, raised by 9.35 °C to match UV melts; conditions: sodium 0.088 M
Procedure, shortened: as §1

Row | Sequence | folding enthalpy [1] | Tm [2]
1 | GATCCGGAGCCGGATC ((((((....)))))) | -60.6 kcal/mol | 56.3 °C
2 | GCAACGCGAAAGCTTTGC ((((.((....)).)))) | -27.4 kcal/mol | 55.5 °C
3 | GATTGCCGAAAGGCTATC (((.(((....))).))) | -19.1 kcal/mol | 51.4 °C
4 | GGGATTGGAAACGATCCC (((((.(....).))))) | -43.8 kcal/mol | 51.9 °C
5 | GATCGGCTATCCGATC ((((((....)))))) | -38.4 kcal/mol | 55.8 °C
6 | CGGCCGGAAACGGATCCG ((((((....)))..))) | -22 kcal/mol | 39.8 °C
7 | GGATTACGAAAGTATCC (((.(((....)))))) | -22.2 kcal/mol | 42.3 °C
8 | GTTCACGAAAGTGTAAC ((((((....))).))) | -18.8 kcal/mol | 38.7 °C
9 | GCTGTCGAAAGACCTAGC ((((((....)))..))) | -15.7 kcal/mol | 36.5 °C
10 | GCGTGGAAACGC ((((....)))) | -30.1 kcal/mol | 58.8 °C
11 | GCTCTTGCGAAAGCAAGC (((..(((....)))))) | -8.63 kcal/mol | 36.2 °C
12 | GGGATTGCGAAAGCACCC (((..(((....)))))) | -14.5 kcal/mol | 41.2 °C
13 | GACGCCGGAAACGACGTC ((((.((....)).)))) | -44.8 kcal/mol | 57.5 °C
14 | GCACGCGAAAGCGTATGC ((((((....)))..))) | -13.3 kcal/mol | 50.9 °C
15 | GGCCCTTCGAAAGAAGCC (((..(((....)))))) | -12.6 kcal/mol | 27.3 °C
16 | GCCTCGCGAAAGCACGGC (((..((....))..))) | -22.5 kcal/mol | 54.1 °C
17 | GCCATCGAAAGATACGGC ((((((....)))..))) | -26.4 kcal/mol | 41.5 °C
18 | GGGTCACCGAAAGGTCCC (((..(((....)))))) | -17.1 kcal/mol | 38.9 °C
19 | GCATAGCGAAAGCGCTGC (((..((....))..))) | -16.5 kcal/mol | 51.3 °C
20 | GGTCACGAAAGTGACACC ((((((....)))..))) | -7.64 kcal/mol | 52 °C
21 | GCTCCGGGAAACCGAAGC (((.(((....))).))) | -27.9 kcal/mol | 47.5 °C
22 | GTCTACGGAAACATAGAC (((((.(....).))))) | -27.1 kcal/mol | 31 °C
23 | GATCACCTTAGTGATC ((((((....)))))) | -39.1 kcal/mol | 59.3 °C

Row | Sequence | folding enthalpy [1] | Tm [2]
24 | GTTGCCGAAAGGCTTAAC ((((((....)))..))) | -8.96 kcal/mol | 26.6 °C
25 | GGCCGCACGAAAGTGGCC (((..(((....)))))) | -26.5 kcal/mol | 58.9 °C
26 | GTGAGTGGAAACACTCGC (.(((((....))))).) | -33.1 kcal/mol | 54.9 °C
27 | GCGATGGGTCGC ((((....)))) | -23.4 kcal/mol | 54.4 °C
28 | GCAGGGCCGAAAGGCTGC (((..(((....)))))) | -14.3 kcal/mol | 55.3 °C
29 | GCATAGCGAAAGCTCCGC ((..(((....)))..)) | -8.77 kcal/mol | 32.6 °C
30 | GTATCCGAAAGGACGTAC ((((((....)))..))) | -9.37 kcal/mol | 25.9 °C
31 | GGAGATGAAAATCTCC ((((((....)))))) | -36.2 kcal/mol | 57.6 °C
32 | GATCACGTGCGTGATC ((((((....)))))) | -45.1 kcal/mol | 59.7 °C
33 | GCTCCGCGAAAGCATAGC (((..((....))..))) | -10.1 kcal/mol | 33.1 °C
34 | GCGGTCGAAAGACGACGC ((((((....)))..))) | -37.4 kcal/mol | 53.8 °C
35 | GGTTCGGGAAACCGAGTC (..((((....))))..) | -13.1 kcal/mol | 36.5 °C
36 | GCGGAGGGAAACCCCCGC ((((.((....)).)))) | -38.9 kcal/mol | 57.6 °C
37 | GTCTACACGAAAGTGGAC (((..(((....)))))) | -14.1 kcal/mol | 37.2 °C
38 | GATTCCGAAAGGAGCATC ((((((....)))..))) | -11.6 kcal/mol | 27.3 °C
39 | GTAACTGGAAACAGCTAC (((.(((....))).))) | -30.1 kcal/mol | 34.2 °C
40 | GCGATGATTCGC ((((....)))) | -23.3 kcal/mol | 50.9 °C
41 | TTCCGGAAACGGAA (((((....))))) | -18.6 kcal/mol | 48.7 °C
42 | GTTACCGAAAGGTCGAAC ((((((....)))..))) | -9.83 kcal/mol | 28.2 °C
43 | GGACGCGGAAACGCATCC (((.(((....))).))) | -26.3 kcal/mol | 48.9 °C
44 | GATCTAAATCTAGATC ((((((....)))))) | -25.2 kcal/mol | 35.4 °C
45 | GACGGCCCGAAAGGGGTC (((..(((....)))))) | -8.8 kcal/mol | 44.1 °C
46 | GGCGTTTCGAAAGAAGCC (((..(((....)))))) | -23.8 kcal/mol | 42.5 °C

Row | Sequence | folding enthalpy [1] | Tm [2]
47 | GATCCCCGAAAGGGAATC (((.(((....))).))) | -21.8 kcal/mol | 44.9 °C
48 | GATCTGACATCAGATC ((((((....)))))) | -33.5 kcal/mol | 48.3 °C
49 | GAGGTTGGAAACAGCTTC ((.(.((....)).).)) | -36 kcal/mol | 39.9 °C
50 | GACAATGAAAATTGTC ((((((....)))))) | -31.3 kcal/mol | 51.6 °C
51 | GATCCGCAAACGGATC ((((((....)))))) | -42.2 kcal/mol | 58 °C
52 | GCGGTTGGAAACAGCCGC ((((.((....)).)))) | -40.1 kcal/mol | 64.6 °C
53 | GTTTTTCCGAAAGGAAAC (((..(((....)))))) | -13.4 kcal/mol | 35.1 °C
54 | GCACGTCGAAAGACATGC (((.(((....))).))) | -31.7 kcal/mol | 52.7 °C
55 | GCCAGGCGAAAGCCACGC ((..(((....)))..)) | -13.1 kcal/mol | 38.8 °C
56 | CGCGGAAGCTCCGCG ((((((...)))))) | -26.3 kcal/mol | 68.8 °C
57 | GCAATTGGAAACAATCGC ((.((((....)))).)) | -27.4 kcal/mol | 38.8 °C
58 | GGTAGCGAAAGCTTTACC ((((((....)))..))) | -15.7 kcal/mol | 34.4 °C
59 | GATCTGGTTCAGATC ((((((...)))))) | -36.5 kcal/mol | 49.9 °C
60 | GCGTACGAAAGTAACCGC ((((((....)))..))) | -22.1 kcal/mol | 45 °C
61 | GCAGACGAAAGTCGATGC ((((((....)))..))) | -17.6 kcal/mol | 45.4 °C
62 | GCAGGAGAAATCCTGC ((((((....)))))) | -36.1 kcal/mol | 61.1 °C
63 | GATCCACGATGGATC ((((((...)))))) | -27 kcal/mol | 48.6 °C
64 | GCCAGACCGAAAGGTGGC (((..(((....)))))) | -42.4 kcal/mol | 53.7 °C
65 | GATCAGACTCTGATC ((((((...)))))) | -35 kcal/mol | 47.1 °C
66 | CGGGAACGGAAACGTCCG (((..(((....)))))) | -22.2 kcal/mol | 43.1 °C
67 | GGCCATTCGAAAGAAGCC (((..(((....)))))) | -19.9 kcal/mol | 33.1 °C
68 | GGCTACGAAAGTAAAGCC ((((((....)))..))) | -32.5 kcal/mol | 50.5 °C
69 | GCGAACGGAAACGTCCGC (((.(((....))).))) | -40.2 kcal/mol | 54.6 °C

Row | Sequence | folding enthalpy [1] | Tm [2]
70 | GGGACGCGAAAGCGCCC (((.(((....)))))) | -15.4 kcal/mol | 64.7 °C
71 | GATCTAAAGTTAGATC ((((((....)))))) | -26.1 kcal/mol | 36.7 °C
72 | GCTGTGCCGAAAGGCAGC (((..(((....)))))) | -10.3 kcal/mol | 48.7 °C
73 | GCTTACGAAAGTACCAGC ((((((....)))..))) | -13.2 kcal/mol | 27.9 °C
74 | GAACCGCGAAAGCGTTC (((.(((....)))))) | -14.2 kcal/mol | 44 °C
75 | GCAAAGACGAAAGTCTGC (((..(((....)))))) | -15.7 kcal/mol | 50.2 °C
76 | GCGGGGCGAAAGCGTCGC (((..((....))..))) | -36 kcal/mol | 67.8 °C
77 | GGACGACGAAAGTCATCC (((.(((....))).))) | -23.5 kcal/mol | 48.8 °C
78 | GCGCTGCGAAAGCGGTGC ((.(.((....)).).)) | -31.8 kcal/mol | 66.7 °C
79 | GATCTCACAAGAGATC ((((((....)))))) | -38.7 kcal/mol | 53.7 °C
80 | GAATGCGAAAGCACCTTC ((((((....)))..))) | -11.2 kcal/mol | 33.2 °C
81 | GCGTTTGGAAACAGATGC ((.(.((....)).).)) | -17.6 kcal/mol | 30.1 °C
82 | GTGCTGGGAAACCGGCAC ((((.((....)).)))) | -41.1 kcal/mol | 61 °C
83 | GCGGTTGTCCGC ((((....)))) | -23.5 kcal/mol | 58.6 °C
84 | GCAGTACGAAAGTATTGC (((.(((....))).))) | -45.2 kcal/mol | 52.8 °C
85 | GAAAGCGAAAGCTTCTTC ((((((....)))..))) | -24.5 kcal/mol | 53.5 °C
86 | GATCAGCTGCTGATC ((((((...)))))) | -47.7 kcal/mol | 50.7 °C
87 | GATCGACGATCGATC ((((((...)))))) | -20.6 kcal/mol | 49.2 °C
88 | CGATCGGAAACGAACTCG ((((((....)))..))) | -9.8 kcal/mol | 24.4 °C
89 | GCAACGCGAAAGCATTGC ((((.((....)).)))) | -27.3 kcal/mol | 59.7 °C
90 | GCACCCGAAAGGGAGTGC ((((((....)))..))) | -38.3 kcal/mol | 54 °C
91 | GCTCTGCGAAAGCTAAGC (((..((....))..))) | -13.4 kcal/mol | 37.9 °C
92 | GCGTAAGCGAAAGCTCGC (((..(((....)))))) | -17.6 kcal/mol | 48.4 °C
